Calls of active or inactive are those of the source. The calls are words filed in the database; no cut-off is given here.
Columns and labels:
Rattus norvegicus [1] = assay: Antiinflammatory activity against carrageenan-induced paw edema in Sprague-Dawley rat assessed as paw weight at 20 mg/kg, po administered 4 hrs post challenge measured after 30 mins (reference value: 62.6+/-3.1 g); assay type: functional
[2] = target: T1, Prostaglandin G/H synthase 1 (Mus musculus) (UniProt P22437); assay: Inhibition of COX-1-mediated PGE2 production in arachidonic acid-stimulated mouse J774 cells at 10 uM incubated for 15 mins prior to arachidonic acid-challenge by radioimmunoassay; assay type: cell-based
T1 sequence (whole entry): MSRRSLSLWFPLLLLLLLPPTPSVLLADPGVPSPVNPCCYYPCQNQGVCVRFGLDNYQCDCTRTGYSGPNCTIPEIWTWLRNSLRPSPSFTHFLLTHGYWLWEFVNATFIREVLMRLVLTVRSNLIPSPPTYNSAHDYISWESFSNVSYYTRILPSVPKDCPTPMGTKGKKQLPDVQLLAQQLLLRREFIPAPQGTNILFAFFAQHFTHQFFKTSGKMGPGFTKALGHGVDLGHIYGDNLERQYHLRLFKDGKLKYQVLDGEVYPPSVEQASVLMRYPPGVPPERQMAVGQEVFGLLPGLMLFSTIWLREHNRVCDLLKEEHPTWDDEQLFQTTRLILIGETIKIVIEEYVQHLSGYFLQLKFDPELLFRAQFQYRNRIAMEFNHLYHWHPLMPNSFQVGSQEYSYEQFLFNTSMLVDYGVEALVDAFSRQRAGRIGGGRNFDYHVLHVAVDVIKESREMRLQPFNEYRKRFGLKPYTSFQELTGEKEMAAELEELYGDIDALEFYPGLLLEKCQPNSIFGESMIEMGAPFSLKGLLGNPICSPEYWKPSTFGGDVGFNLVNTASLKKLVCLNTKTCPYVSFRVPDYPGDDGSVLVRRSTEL
Summary of the method: (§1)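 J774 murine macrophages grown in DMEM with 10% FBS and allowed to adhere for 2 h at 37 °C. Where inhibition exceeded 50%, 0.01–1 μM was also tested. Supernatant PGE2 was measured by RIA as % inhibition versus control, in triplicate wells over three experiments. IC50 came from a sigmoidal variable-slope fit.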

[3] = target: T2, Prostaglandin G/H synthase 1 (Mus musculus, UniProt P22437); assay: Inhibition of COX-1-mediated PGE2 production in arachidonic acid-stimulated mouse J774 cells incubated for 15 mins prior to arachidonic acid-challenge by radioimmunoassay; assay type: cell-based
T2 sequence (P22437 whole entry): T1 sequence (whole entry)
Summary of the method: as §1, with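 “2 h at 37 °C. Cells were pretreated with compound at 10 μM for 15 min, then given 15 μM arachidonic acid for 30 min at 37” for “2 h at 37”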

Rattus norvegicus [4] = assay: Antiinflammatory activity against carrageenan-induced paw edema in Sprague-Dawley rat assessed as paw weight at 40 mg/kg, po administered 4 hrs post challenge measured after 120 mins (reference value: 61.3+/-3.0 g); assay type: functional
Rattus norvegicus [5] = assay: Antiinflammatory activity against carrageenan-induced paw edema in Sprague-Dawley rat assessed as paw weight at 20 mg/kg, po administered 4 hrs post challenge measured after 120 mins (reference value: 62.6+/-3.1 g); assay type: functional
Rattus norvegicus [6] = assay: Antiinflammatory activity against carrageenan-induced paw edema in Sprague-Dawley rat assessed as paw weight at 40 mg/kg, po administered 4 hrs post challenge measured after 60 mins (reference value: 61.3+/-3.0 g); assay type: functional
Rattus norvegicus [7] = assay: Antiinflammatory activity against carrageenan-induced paw edema in Sprague-Dawley rat assessed as paw weight at 20 mg/kg, po administered 4 hrs post challenge measured after 60 mins (reference value: 62.6+/-3.1 g); assay type: functional
Rattus norvegicus [8] = assay: Antiinflammatory activity against carrageenan-induced paw edema in Sprague-Dawley rat assessed as paw weight at 40 mg/kg, po administered 4 hrs post challenge measured after 30 mins (reference value: 61.3+/-3.0 g); assay type: functional
J774 = assay: Selectivity ratio of IC50 for COX1 in mouse J774 cells to IC50 for COX2 in mouse J774 cells; assay type: cell-based
Summary of the method: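 Ratio of J774 IC50s, COX-1 over COX-2. For COX-1, cells were pretreated with compound for 15 min, then given 15 μM arachidonic acid for 30 min at 37 °C. For COX-2, cells received E. coli LPS 10 μg/mL for 24 h with compound at 0.01–10 μM. PGE2 was measured by RIA in triplicate wells over three experiments. IC50 came from a sigmoidal fit.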

Mus musculus [9] = assay: Analgesic activity in Swiss albino mouse abdominal constriction model assessed as reduction in acetic acid-induced writhing response for 10 mins at 20 to 40 mg/kg, po administered 30 mins prior to acetic acid-challenge measured after 5 mins relative to vehicle-treated control; assay type: functional, organism-based; details: Abdomen
Summary of the method: (§2)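 Male Swiss albino mice (23−25 g); 0.6% acetic acid (10 mL/kg) injected ip. Stretching movements counted for 10 min, starting 5 min after administration. Oral doses in carboxymethylcellulose (CMC) vehicle, compared with vehicle-treated mice.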

Rattus norvegicus [10] = assay: Antiinflammatory activity against carrageenan-induced edema in Sprague-Dawley rat assessed as right hind paw volume at 40 mg/kg, po administered 4 hrs post challenge measured after 60 mins; assay type: functional
Summary of the method: (§3)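 Rats received intraplantar carrageenan. Right hind paw volume was measured 4 h after the carrageenan injection and compared with saline/carrageenan-treated controls. Oral dosing in CMC vehicle; volume recorded at 60 min after treatment.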

Rattus norvegicus [11] = assay: Antiinflammatory activity against carrageenan-induced paw edema in Sprague-Dawley rat assessed as paw weight at 20 mg/kg, po administered 4 hrs post challenge measured after 60 mins (reference value: 32.6+/-2.7 g); assay type: functional
[12] = target: Prostaglandin G/H synthase 1 (Homo sapiens, UniProt P23219); assay: Inhibition of platelet COX1-mediated TXB2 production in LPS-induced human whole blood after 60 mins by radioimmunoassay; assay type: tissue-based
Chain of Prostaglandin G/H synthase 1 (Homo sapiens, UniProt P23219) (P23219 whole entry): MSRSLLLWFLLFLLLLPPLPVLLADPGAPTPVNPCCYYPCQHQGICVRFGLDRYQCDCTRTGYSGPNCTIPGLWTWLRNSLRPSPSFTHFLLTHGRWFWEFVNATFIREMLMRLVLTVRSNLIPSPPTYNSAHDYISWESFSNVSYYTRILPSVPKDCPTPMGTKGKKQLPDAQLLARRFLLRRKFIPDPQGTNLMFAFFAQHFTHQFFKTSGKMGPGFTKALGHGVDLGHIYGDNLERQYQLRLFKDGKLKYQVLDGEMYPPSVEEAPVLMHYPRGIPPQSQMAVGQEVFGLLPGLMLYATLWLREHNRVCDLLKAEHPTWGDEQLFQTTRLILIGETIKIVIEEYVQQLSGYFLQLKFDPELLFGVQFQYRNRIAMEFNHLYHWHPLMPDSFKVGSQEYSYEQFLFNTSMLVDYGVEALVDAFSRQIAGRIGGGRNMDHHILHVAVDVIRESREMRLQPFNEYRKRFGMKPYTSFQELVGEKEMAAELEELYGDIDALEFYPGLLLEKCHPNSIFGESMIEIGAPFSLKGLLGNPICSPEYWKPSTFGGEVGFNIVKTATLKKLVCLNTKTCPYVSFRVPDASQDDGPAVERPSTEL

Rattus norvegicus [13] = assay: Antiinflammatory activity against carrageenan-induced paw edema in Sprague-Dawley rat assessed as paw weight at 100 mg/kg, po administered 4 hrs post challenge measured after 30 mins (reference value: 31.9+/-3.0 g); assay type: functional
Mus musculus [14] = assay: Analgesic activity in Swiss albino mouse abdominal constriction model assessed as reduction in acetic acid-induced writhing response for 10 mins at 40 mg/kg, po administered 30 mins prior to acetic acid-challenge measured after 5 mins relative to vehicle-treated control; assay type: functional, Abdomen; parameters: scale not given: the % may be the effect or the level left; summary of the method: as §2
Rattus norvegicus [15] = assay: Antiinflammatory activity against carrageenan-induced paw edema in Sprague-Dawley rat assessed as paw weight at 20 mg/kg, po administered 4 hrs post challenge measured after 30 mins (reference value: 32.6+/-2.7 g); assay type: functional
Rattus norvegicus [16] = assay: Antiinflammatory activity against carrageenan-induced paw edema in Sprague-Dawley rat assessed as paw weight at 40 mg/kg, po administered 4 hrs post challenge measured after 30 mins (reference value: 29.8+/-3.1 g); assay type: functional
Aorta [17] = assay: Vasorelaxation activity against KCl-induced contraction in isolated Wistar rat thoracic endothelium-denulated aortic rings; assay type: functional, tissue-based
Summary of the method: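 Endothelium-denuded thoracic aortic rings from male Wistar rats (250−350 g); denudation confirmed by <10% relaxation to 10 μM ACh. Rings precontracted with 30 mM KCl; compound added at 3-fold increasing concentrations, 1 nM to 10 μM. Isometric tension recorded. Emax given as % of KCl tone; pIC50 derived. Mean ± standard error of 6−10 experiments; repeated with 1 μM ODQ.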

Rattus norvegicus [18] = assay: Antiinflammatory activity against carrageenan-induced paw edema in Sprague-Dawley rat assessed as paw weight at 40 mg/kg, po administered 4 hrs post challenge measured after 60 mins (reference value: 29.8+/-3.1 g); assay type: functional
Rattus norvegicus [19] = assay: Antiinflammatory activity against carrageenan-induced paw edema in Sprague-Dawley rat assessed as paw weight at 100 mg/kg, po administered 4 hrs post challenge measured after 60 mins (reference value: 31.9+/-3.0 g); assay type: functional
Rattus norvegicus [20] = assay: Antiinflammatory activity against carrageenan-induced edema in Sprague-Dawley rat assessed as right hind paw volume at 100 mg/kg, po administered 4 hrs post challenge measured after 60 mins; assay type: functional; summary of the method: as §3
[21] = target: T3, Prostaglandin G/H synthase 2 (Homo sapiens, UniProt P35354); assay: Inhibition of COX2-mediated PGE2 production in LPS-induced human whole blood after 60 mins by radioimmunoassay
T3 sequence (P35354 whole entry): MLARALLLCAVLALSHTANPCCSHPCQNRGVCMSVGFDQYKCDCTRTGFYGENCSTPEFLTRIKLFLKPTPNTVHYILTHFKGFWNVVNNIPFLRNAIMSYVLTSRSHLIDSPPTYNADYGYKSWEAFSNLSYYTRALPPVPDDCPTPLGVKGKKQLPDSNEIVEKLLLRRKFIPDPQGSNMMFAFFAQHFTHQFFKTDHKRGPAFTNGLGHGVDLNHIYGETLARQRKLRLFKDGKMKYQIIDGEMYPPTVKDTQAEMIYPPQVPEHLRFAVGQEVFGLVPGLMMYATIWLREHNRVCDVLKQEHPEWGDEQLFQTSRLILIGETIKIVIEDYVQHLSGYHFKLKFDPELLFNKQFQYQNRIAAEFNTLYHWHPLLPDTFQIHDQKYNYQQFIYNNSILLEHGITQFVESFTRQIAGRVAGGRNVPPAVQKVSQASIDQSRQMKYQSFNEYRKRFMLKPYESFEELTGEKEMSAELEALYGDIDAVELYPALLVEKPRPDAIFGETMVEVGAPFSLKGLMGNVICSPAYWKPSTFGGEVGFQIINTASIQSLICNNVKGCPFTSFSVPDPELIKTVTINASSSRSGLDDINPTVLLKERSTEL

Aorta [22] = assay: Vasorelaxation activity against KCl-induced contraction in isolated Wistar rat thoracic endothelium-denulated aortic rings in the presence of guanylate cyclase inhibitor ODQ; assay type: functional, tissue-based
Summary of the method: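 Thoracic aortic rings from male Wistar rats (250–350 g), endothelium removed by rubbing; rings relaxing ≥10% to ACh 10 μM on KCl 30 mM tone were discarded. ODQ 1 μM was incubated, then rings were contracted with KCl 30 mM and given 3-fold increasing concentrations of 1 nM–10 μM.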

Rattus norvegicus [23] = assay: Antiinflammatory activity against carrageenan-induced edema in Sprague-Dawley rat assessed as right hind paw volume at 20 mg/kg, po administered 4 hrs post challenge measured after 60 mins; assay type: functional; summary of the method: as §3
Rattus norvegicus [24] = assay: Antiinflammatory activity against carrageenan-induced edema in Sprague-Dawley rat assessed as right hind paw volume at 10 mg/kg, po administered 4 hrs post challenge measured after 60 mins; assay type: functional; summary of the method: as §3
Rattus norvegicus [25] = assay: Antiinflammatory activity against carrageenan-induced paw edema in Sprague-Dawley rat assessed as paw weight at 10 mg/kg, po administered 4 hrs post challenge measured after 120 mins (reference value: 61.5+/-3.4 g); assay type: functional
Rattus norvegicus [26] = assay: Antiinflammatory activity against carrageenan-induced paw edema in Sprague-Dawley rat assessed as paw weight at 10 mg/kg, po administered 4 hrs post challenge measured after 60 mins (reference value: 61.5+/-3.4 g); assay type: functional
Rattus norvegicus [27] = assay: Antiinflammatory activity against carrageenan-induced paw edema in Sprague-Dawley rat assessed as paw weight at 10 mg/kg, po administered 4 hrs post challenge measured after 30 mins (reference value: 61.5+/-3.4 g); assay type: functional
Rattus norvegicus [28] = assay: Antiinflammatory activity against carrageenan-induced paw edema in Sprague-Dawley rat assessed as paw weight at 30 mg/kg, po administered 4 hrs post challenge measured after 60 mins (reference value: 31.8+/-2.5 g); assay type: functional
Mus musculus [29] = assay: Analgesic activity in Swiss albino mouse abdominal constriction model assessed as reduction in acetic acid-induced writhing response at 30 mg/kg, po administered 30 mins prior to acetic acid-challenge measured after 5 mins relative to vehicle-treated control; assay type: functional, Abdomen; parameters: scale not given: the % may be the effect or the level left; summary of the method: as §2
Rattus norvegicus [30] = assay: Antiinflammatory activity against carrageenan-induced edema in Sprague-Dawley rat assessed as right hind paw volume at 30 mg/kg, po administered 4 hrs post challenge measured after 60 mins; assay type: functional; summary of the method: as §3
Rattus norvegicus [31] = assay: Antiinflammatory activity against carrageenan-induced paw edema in Sprague-Dawley rat assessed as paw weight at 30 mg/kg, po administered 4 hrs post challenge measured after 30 mins (reference value: 31.8+/-2.5 g); assay type: functional
Rattus norvegicus [32] = assay: Antiinflammatory activity against carrageenan-induced paw edema in Sprague-Dawley rat assessed as paw weight at 30 mg/kg, po administered 4 hrs post challenge measured after 120 mins (reference value: 31.8+/-2.5 g); assay type: functional
Rattus norvegicus [33] = assay: Analgesic activity in Sprague-Dawley rat assessed as reduction in carrageenan-induced paw hyperalgesia at 30 mg/kg, po administered 4 hrs post challenge measured after 30 mins relative to vehicle-treated control; parameters: scale not given: the % may be the effect or the level left

## Cc1c(CC(=O)OCCCO)cc(-c2ccc(S(C)(=O)=O)cc2)n1-c1cccc(F)c1
Rattus norvegicus [1]
  Activity: 41.2 g
[2]
  inhibition: 0%
[3]
  IC50: > 10 µM
Rattus norvegicus [4]
  Activity: 44.4 g
Rattus norvegicus [5]
  Activity: 36.4 g
Rattus norvegicus [6]
  Activity: 48.8 g
Rattus norvegicus [7]
  Activity: 45.8 g
Rattus norvegicus [8]
  Activity: 43.1 g
J774
  Ratio IC50: > 435
Mus musculus [9]
  Activity: inactive

## Cc1c(CC(=O)OCCO[N+](=O)[O-])cc(-c2ccc(S(C)(=O)=O)cc2)n1-c1cccc(F)c1
[2]
  inhibition: 36%
Rattus norvegicus [10]
  Activity: 2.17 mL
Rattus norvegicus [11]
  Activity: 35.3 g
[12]
  IC50: 9.6 µM
[3]
  IC50: > 10 µM
Rattus norvegicus [13]
  Activity: 57.2 g
Mus musculus [14]
  Activity: 70%
J774
  Ratio IC50: > 526
Rattus norvegicus [15]
  Activity: 40.1 g
Rattus norvegicus [16]
  Activity: 54.1 g
Aorta [17]
  IC50: 0.331 µM
Rattus norvegicus [18]
  Activity: 38.7 g
Rattus norvegicus [19]
  Activity: 36.5 g
Rattus norvegicus [20]
  Activity: 1.88 mL
[21]
  IC50: 3.2 µM
Aorta [22]
  Activity: inactive
Rattus norvegicus [23]
  Activity: 2.52 mL

## Cc1ccc(-c2cc(C(F)(F)F)nn2-c2ccc(S(N)(=O)=O)cc2)cc1 [CELECOXIB]
Rattus norvegicus [24]
  Activity: 1.36 mL
Rattus norvegicus [25]
  Activity: 54.9 g
Rattus norvegicus [26]
  Activity: 57.1 g
Rattus norvegicus [27]
  Activity: 54.3 g

## Cc1c(CC(=O)OCCO)cc(-c2ccc(S(C)(=O)=O)cc2)n1-c1cccc(F)c1
[2]
  inhibition: 33%
[12]
  IC50: 12.2 µM
[3]
  IC50: > 10 µM
Rattus norvegicus [28]
  Activity: 52.3 g
Mus musculus [29]
  Activity: 70%
Rattus norvegicus [30]
  Activity: 2.51 mL
Rattus norvegicus [31]
  Activity: 55.7 g
J774
  Ratio IC50: > 118
Rattus norvegicus [32]
  Activity: 39.3 g
[21]
  IC50: 1.7 µM
Rattus norvegicus [33]
  Activity: 80%

From ChEMBL document CHEMBL1938239, “Novel analgesic/anti-inflammatory agents: diarylpyrrole acetic esters endowed with nitric oxide releasing properties” (J Med Chem, 2011)
